Measured values from article PMC2757176 (The Journal of biological chemistry, 2009).
Blank lines part the entries; values can stand above or below the compound they belong to. Non-standard residues stand in square brackets, D forms with d. Residues, ends and D or L forms follow the SMILES beside them. *: point of attachment. Biotin = O=C1N[C@H]2[C@H](CS[C@H]2CCCCC(=O)*)N1; pY = N[C@@H](Cc1ccc(OP(=O)(O)O)cc1)C(=O)O

Experiments:
Assay in all cases: Biacore
Type in all cases: binding
[1] = molecular target: human LCK SH3-SH2 (Homo sapiens, UniProt P06239)
Outline: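 Recombinant human LCK SH3-SH2 (aa 58–230), N-terminal His-tagged, nickel-agarose purified, gel-filtered; concentration from A280 using a theoretical extinction coefficient. BIAcore 3000 at 37 °C: ~3000 RU streptavidin amine-coupled to CM5 captured biotinylated peptides (CD2 proline-rich peptides ~100 RU; phospho-CD244 ITSM1 ~25 RU). Protein passed at various concentrations; equilibrium binding fitted for Kd against a control flow cell.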

[2] = molecular target: human FYN SH3-SH2 (Homo sapiens, UniProt P06241)
[3] = molecular target: T1, human PLC-γ1 SH2 N+C (Homo sapiens, UniProt P19174); conditions: ratio of SPR affinities, PLC-γ1 SH2 N+C versus FYN-SH3-SH2
T1 sequence (P19174 545-749): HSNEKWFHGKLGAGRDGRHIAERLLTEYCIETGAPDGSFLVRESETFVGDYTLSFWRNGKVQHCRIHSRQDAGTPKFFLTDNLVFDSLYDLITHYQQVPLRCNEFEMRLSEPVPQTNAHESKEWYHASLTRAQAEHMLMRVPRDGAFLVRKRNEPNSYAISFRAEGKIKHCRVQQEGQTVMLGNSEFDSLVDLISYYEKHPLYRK

human FYN SH3-SH2, sequence (P06241 82-248): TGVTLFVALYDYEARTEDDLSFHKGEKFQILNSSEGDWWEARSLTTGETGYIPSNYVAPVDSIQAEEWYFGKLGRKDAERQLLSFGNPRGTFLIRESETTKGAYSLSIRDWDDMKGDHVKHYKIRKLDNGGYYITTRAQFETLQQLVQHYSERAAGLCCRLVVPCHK
human LCK SH3-SH2, sequence (P06239 58-230): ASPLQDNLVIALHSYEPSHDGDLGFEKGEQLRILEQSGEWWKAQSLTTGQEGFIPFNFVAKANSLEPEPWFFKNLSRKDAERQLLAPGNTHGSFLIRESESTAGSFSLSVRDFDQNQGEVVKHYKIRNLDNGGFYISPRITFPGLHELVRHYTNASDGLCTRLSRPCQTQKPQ

Compound: CC(C)[C@H](NC(=O)[C@H](CCCNC(=N)N)NC(=O)[C@H](Cc1c[nH]cn1)NC(=O)CNC(=O)[C@@H]1CCCN1C(=O)[C@@H]1CCCN1C(=O)[C@@H]1CCCN1C(=O)[C@@H]1CCCN1C(=O)[C@H](CCCNC(=N)N)NC(=O)[C@H](Cc1c[nH]cn1)NC(=O)[C@H](CO)NC(=O)[C@@H]1CCCN1C(=O)[C@H](C)NC(=O)[C@H](CCC(N)=O)NC(=O)[C@H](CO)NC(=O)[C@H](CCCNC(=N)N)NC(=O)[C@H](Cc1c[nH]cn1)NC(=O)CNC(=O)[C@@H]1CCCN1C(=O)[C@@H]1CCCN1C(=O)[C@@H]1CCCN1C(=O)[C@@H]1CCCN1C(=O)[C@@H]1CCCN1C(=O)[C@H](Cc1c[nH]cn1)NC(=O)CCCC[C@@H]1SC[C@@H]2NC(=O)N[C@@H]21)C(=O)N[C@@H](CCC(N)=O)C(=O)O [CD2-281-305] (Biotin-HPPPPPGHRSQAPSHRPPPPGHRVQ-OH)
Kd [1]: > 1 mM

Compound: CC(C)C[C@H](NC(=O)[C@@H]1CCCN1C(=O)[C@@H]1CCCN1C(=O)CNC(=O)[C@H](CCCCN)NC(=O)[C@H](CCC(N)=O)NC(=O)CCCC[C@@H]1SC[C@@H]2NC(=O)N[C@@H]21)C(=O)N1CCC[C@H]1C(=O)N[C@@H](CCCNC(=N)N)C(=O)N1CCC[C@H]1C(=O)N[C@@H](CCCNC(=N)N)C(=O)N[C@H](C(=O)N[C@@H](CCC(N)=O)C(=O)N1CCC[C@H]1C(=O)N[C@@H](CCCCN)C(=O)N1CCC[C@H]1C(=O)N1CCC[C@H]1C(=O)N[C@@H](Cc1c[nH]cn1)C(=O)NCC(=O)O)C(C)C [CD2-322] (Biotin-QKGPPLPRPRVQPKPPHG-OH)
Kd [1]: > 1 mM

FYN binding, fold weaker than to the CD244 ITSM ([2]; ratio of SPR affinities, relative to CD244 ITSM 1 peptide): ~ 5 fold
fold increase in affinity of PLC-γ1 compared with FYN binding [3]: 30 fold
Compound: CC(C)C[C@H](NC(=O)[C@@H](NC(=O)[C@H](CC(=O)O)NC(=O)[C@@H](NC(=O)[C@H](Cc1ccc(OP(=O)(O)O)cc1)NC(=O)[C@H](CC(=O)O)NC(=O)[C@H](CO)NC(=O)[C@H](CC(N)=O)NC(=O)[C@H](CO)NC(=O)[C@H](CC(N)=O)NC(=O)CCCC[C@@H]1SC[C@@H]2NC(=O)N[C@@H]21)C(C)C)C(C)C)C(=O)N1CCC[C@H]1C(=O)O [EAT-2 127] (Biotin-NSNSD[pY]VDVLP-OH)

FYN-SH3-SH2 binding to immobilised peptide (in words) ([2]; SPR, 37 °C, biotinylated peptide on streptavidin chip): Negligible binding
Compound: Biotin-KQFQP[pY]FIPIN-OH [CTLA-4, reference compound]
